Measured values reported in PMC3421229 (International Journal of Biological Sciences, 2012).

Columns and labels:
LdisPBP1 [1] = biological target: T1, LdisPBP1 (Lymantria dispar, UniProt O16105); experiment: fluorescence titration of 1-NPN with LdisPBP1; type: binding; settings: dissociation constant of the LdisPBP1/1-NPN complex
T1 sequence (O16105 20-162): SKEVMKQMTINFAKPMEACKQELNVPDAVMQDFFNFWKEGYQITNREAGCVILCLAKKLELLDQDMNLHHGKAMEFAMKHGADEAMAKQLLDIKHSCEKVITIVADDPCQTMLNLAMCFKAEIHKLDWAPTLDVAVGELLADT
Procedure, shortened: (§1)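 Recombinant His-tagged PBP from E. coli, Ni-resin and gel-filtration purified. A 2 μM protein solution in 50 mM Tris-HCl pH 7.3 or 50 mM Na2HPO4-citric acid pH 5.5 was titrated with 1-NPN (1 mM methanol stock) to 1–20 μM final. 25°C; excitation 337 nm, emission 370–470 nm, 10 nm slits. Kd calculated from the binding curve; three independent measurements.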

LdisPBP2 [2] = biological target: T2, LdisPBP2 (Lymantria dispar, UniProt O16106); experiment: fluorescence titration of 1-NPN with LdisPBP2; type: binding; settings: dissociation constant of the LdisPBP2/1-NPN complex
T2 sequence (O16106 21-165): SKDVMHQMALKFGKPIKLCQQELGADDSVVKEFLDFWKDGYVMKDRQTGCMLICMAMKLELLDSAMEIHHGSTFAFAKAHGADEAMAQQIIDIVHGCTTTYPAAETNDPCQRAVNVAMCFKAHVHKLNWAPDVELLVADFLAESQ
Procedure, shortened: as §1

PBP1 = settings: cited from earlier work
LdisPBP1 [3] = biological target: T1, LdisPBP1; experiment: competitive fluorescence binding assay with 1-NPN as probe, LdisPBP1
Procedure, shortened: (§2)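 N-terminally His-tagged recombinant PBP was expressed in E. coli BL21(DE3) (0.25 mM IPTG, 18°C overnight), then purified by Ni-resin and gel filtration. 2 μM protein plus 2 μM 1-NPN in 50 mM Tris-HCl pH 7.3 or 50 mM Na2HPO4-citric acid pH 5.5, at 25°C; ex 337 nm, em 370–470 nm. Competitors (1 mM methanol stock) at 2–20 μM. IC50 = half-maximal fluorescence reduction; Ki = IC50/(1+[1-NPN]/K1-NPN). Triplicates.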

LdisPBP2 [4] = biological target: T2, LdisPBP2; experiment: competitive fluorescence binding assay with 1-NPN as probe, LdisPBP2
Procedure, shortened: as §2

male L.dispar = experiment: initial field experiment, attraction of male moths; type: in vivo, Lymantria dispar; settings: initial field experiment (data not shown)
gypsy moth = settings: cited from earlier work
[5] = PBP1[Ki(μM)] pH5.5, pH 5.5, n=3, 2 μM protein and 1-NPN
[6] = PBP1[Ki(μM)] pH7.3, pH 7.3, n=3, 2 μM protein and 1-NPN
[7] = PBP2[Ki(μM)] pH5.5, pH 5.5, n=3, 2 μM protein and 1-NPN
[8] = PBP2[Ki(μM)] pH7.3, pH 7.3, n=3, 2 μM protein and 1-NPN

SMILES | Kd (LdisPBP1 [1]; pH 5.5) | Kd (LdisPBP1 [1]; pH 7.3) | Kd (LdisPBP2 [2]; pH 5.5) | Kd (LdisPBP2 [2]; pH 7.3) | binding preference of PBP1 for pheromone enantiomers (PBP1) | Ki (LdisPBP1 [3]; [5]) | Ki (LdisPBP1 [3]; [6]) | Ki (LdisPBP2 [4]; [7]) | Ki (LdisPBP2 [4]; [8]) | attraction of male L.dispar compared with (+)-D alone (male L.dispar) | effect on the pheromone (gypsy moth)
c1ccc(Nc2cccc3ccccc23)cc1 [1-NPN, N-phenyl-1-naphthylamine] | 1.71 ± 0.2 µM | 1.77 ± 0.31 µM | 8.74 ± 2.05 µM | 2.03 ± 0.42 µM |  |  |  |  |  |  | 
CCCCCCCCCC[C@H]1O[C@H]1CCCCC(C)C [(-)-disparlure] |  |  |  |  | preferentially bound |  |  |  |  |  | 
O=C(CCCCC(=O)OCC1CCC2OC2C1)OCC1CCC2OC2C1 (stereo not shown) [Bis, Bis(3,4-epoxycyclohexylmethyl) adipate] |  |  |  |  |  | 2.2 ± 0.01 µM | 3.25 ± 0.02 µM | 3.54 ± 0.01 µM | 1.97 ± 0.01 µM | reverse | 
CCCCCCCCCCC1OC12CC2 (stereo not shown) [OXP1, 2-decyl-1-oxaspiro[2.2]pentane] |  |  |  |  |  | 0.68 ± 0.01 µM | 1.87 ± 0.01 µM | 1.88 ± 0.02 µM | 1.85 ± 0.02 µM |  | inhibited the effect of the pheromone
OCCCCC1OC12CC2 (stereo not shown) [OXP2, 4-(1-oxaspiro[2.2]pent-2-yl)butan-1-ol] |  |  |  |  |  | 6.33 ± 0.18 µM | 2.99 ± 0.08 µM | 5.14 ± 0.06 µM | 2.46 ± 0.02 µM |  | enhanced that of pheromone
O=Cc1ccccc1O [Sal, Salicylaldehyde] |  |  |  |  |  | 3.05 ± 0.01 µM | 2.93 ± 0.02 µM | 6.06 ± 0.06 µM | 5.32 ± 0.07 µM | reverse | 
